Assay results gathered from unrelated publications.
Target: Dual specificity mitogen-activated protein kinase kinase 1 (MAP2K1, Homo sapiens, UniProt Q02750)

SMILES | test | conditions | quantity | result
Cn1cc(-c2cccc(N3CCc4c(sc5c4CC(C)(C)C5)C3=O)c2CO)cc(Nc2ccncn2)c1=O | enzyme activity, inhibitor | 1 µM | inhibition | 0%
N#CC1(c2ccccn2)CCN(Cc2cc(C(=O)O)c(=O)n3ccccc23)CC1 | cell-free assay, competition with immobilised ligand | 1 µM | remaining binding | 95%
COc1ncccc1-c1cnn2ccc(N3CCN(C(=O)OC(C)C)CC3)nc12 | binding, competition with immobilised ligand | 1 µM | remaining binding | 100%
CC(C)(C)c1cc(C=C(C#N)C#N)cc(Br)c1O | enzyme activity, inhibitor | 0.5 µM | remaining activity | 90.8%
Cn1cncc1[C@](O)(COc1ccc(C#N)cc1-c1ccc(OC(F)(F)F)cc1)c1ccc(C#N)cc1 | cell-free assay, competition with immobilised ligand | 1 µM | remaining binding | 100%
O=c1[nH]c2ccccc2n1C1CCN(Cc2ccc(-c3[nH]c4cc5ncnc5cc4nc3-c3ccccc3)cc2)CC1 | cell-free assay | 0.5 µM | remaining signal | 96.8%
C#Cc1n[nH]c2c(-c3cn([C@@H](C)c4ccccc4)c(=O)[nH]c3=O)cc(F)cc12 | enzyme activity, inhibitor | 0.1 µM | inhibition | 6.6%
Cc1nn(C)cc1-c1nc2c(N3CCN(Cc4ccc(Cl)cc4)CC3)c(Cl)cnc2[nH]1 | binding, competition with immobilised ligand | 1 µM | remaining binding | 100%
Cn1cc(-c2cc(F)cc(N3CCn4c(cc5c4CCCC5)C3=O)c2CO)cc(Nc2ccc(N3CCN(C4COC4)CC3)cn2)c1=O | enzyme activity, inhibitor | 0.1 µM | inhibition | 6%
Nc1ncc(-c2nc(N3CCOCC3)nc(N3CCOCC3)n2)c(C(F)F)n1 | binding, competition with immobilised ligand | 10 µM | remaining binding | 83%
C#Cc1n[nH]c2c(-c3cn([C@@H](C)c4ccccn4)c(=O)[nH]c3=O)cc(F)cc12 | enzyme activity, inhibitor | 0.1 µM | inhibition | 12%
